This is an account of results in ChEMBL document CHEMBL1123325, “Isomer-dependent cytostatic activity of bis(1-aziridinyl)cyclophosphazenes” (1986).

Each structure is given as a SMILES string.

Common to all, as to type: functional
Assay [1] has as its system Mus musculus. In words: Tested for percent median survival time of drug-treated mice over that of untreated control mice at dose of 200 mg/kg. Summed up: (§1)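 10^5 L1210 leukemia cells from in vitro suspension culture were injected into male (BALB/c × DBA/2)F1 (CDF1) mice as intraperitoneal leukemia. Dosing began 24 h later, with 5 mice per dose and 10 untreated controls. Survival times were recorded. The value is the median survival time of treated mice as a percent of untreated controls (T/C%), with 60-day long-term survivors noted.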

In assay [2] the test system is Mus musculus. Nature of the assay: Compound was tested for percent median survival time of drug-treated mice over that of untreated control mice at dose of 175 mg/kg. A digest of the protocol: as §1
For assay [3], the system named is L1210. Nature of the assay: Tested in vivo for 50% lethal dose in L1210 mouse leukemia cells.
The subject of assay [4] is L1210. In words: In vitro inhibition dose (cytostatic activity) in L1210 mouse leukemia cells.
Assay [5] has as its system Mus musculus. Nature of the assay: Compound was tested for percent median survival time of drug-treated mice over that of untreated control mice at dose of 70 mg/kg. A digest of the protocol: as §1
The subject of assay [6] is Mus musculus. Nature of the assay: Compound was tested for percent median survival time of drug-treated mice over that of untreated control mice at dose of 180 mg/kg. Summed up:
as §1

For assay [7], the system named is Mus musculus. Nature of the assay: Compound was tested for percent median survival time of drug-treated mice over that of untreated control mice at dose of 140 mg/kg. A digest of the protocol:
as §1

For another assay, the system named is L5178Y. In words: In vitro lowest active dose (LAD) in L5178Y mouse lymphoma cells.
Assay [8] has as its system Mus musculus. In words: Compound was tested for percent median survival time of drug-treated mice over that of untreated control mice at dose of 100 mg/kg. A digest of the protocol:
as §1

The subject of assay [9] is Mus musculus. In words: Tested for percent median survival time of drug-treated mice over that of untreated control mice at dose of 40 mg/kg. Summed up:
as §1

Assay [10] deals with Mus musculus. In words: Compound was tested for percent median survival time of drug-treated mice over that of untreated control mice at dose of 35 mg/kg. Summed up:
as §1

For assay [11], the system named is Mus musculus. In words: Compound was tested for percent median survival time of drug-treated mice over that of untreated control mice at dose of 110 mg/kg. Summed up:
as §1

For assay [12], the system named is Mus musculus. In words: Compound was tested for percent median survival time of drug-treated mice over that of untreated control mice at dose of 90 mg/kg. Summed up: as §1
Assay [13] concerns Mus musculus. In words: Compound was tested for percent median survival time of drug-treated mice over that of untreated control mice at dose of 50 mg/kg. Summed up: as §1
The test system of assay [14] is Mus musculus. In words: Compound was tested for percent median survival time of drug-treated mice over that of untreated control mice at dose of 30 mg/kg. Summed up:
as §1

Assay [15] has as its system Mus musculus. In words: Compound was tested for percent median survival time of drug-treated mice over that of untreated control mice at dose of 400 mg/kg. A digest of the protocol:
as §1

In assay [16] the test system is Mus musculus. Nature of the assay: Compound was tested for percent median survival time of drug-treated mice over that of untreated control mice at dose of 600 mg/kg. A digest of the protocol:
as §1

For assay [17], the system named is Mus musculus. In words: Compound was tested for percent median survival time of drug-treated mice over that of untreated control mice at dose of 800 mg/kg. A digest of the protocol: as §1

Broadly, the T/C is the ratio of treated to control. One may read the LD50 as the dose expected to kill half of the subjects tested. High values mean a less toxic substance, low ones a more toxic substance. As to `O=S1(N2CC2)=NP(N2CC2)(N2CC2)=NP(N2CC2)(N2CC2)=N1` (stereo unspecified), the T/C stood at 163% in the assay with Mus musculus [1] and 188% in the assay on Mus musculus [2]. The median lethal dose (LD50) in the assay with L1210 [3] was determined as 250 mg/kg. For the same compound, the ID50 with L1210 [4] is on record as 1.06e-05 M l-1.
For the compound `CNP1(NC)=N[P@](NC)(N2CC2)=NP(NC)(NC)=N[P@@](NC)(N2CC2)=N1`, the T/C with Mus musculus [5] is 289%; with Mus musculus [6] it was 311%; in the assay with Mus musculus [7], 333%; with Mus musculus [8], 244%. Moreover, in the assay on L5178Y, the LAD is given as 5e-07 M l-1. Further, the LD50 with L1210 [3] came to 200 mg/kg. For the same compound, the ID50 with L1210 [4] is listed as 4.6e-06 M l-1.
As for `CNP1(N2CC2)=NP(N2CC2)(N2CC2)=NP(N2CC2)(N2CC2)=N1` (stereo unspecified), the LD50 with L1210 [3] is 45 mg/kg. Moreover, the ID50 in the assay on L1210 [4] is 1.2e-06 M l-1. Moreover, the T/C with Mus musculus [9] and in the assay on Mus musculus [10] was 188% throughout.
Consider `C1CCN([P@@]2(N3CC3)=NP(N3CC3)(N3CC3)=N[P@@](N3CCCCC3)(N3CC3)=N2)CC1`, for which the T/C is recorded as 189% with Mus musculus [11] and 167% in the assay with Mus musculus [12]. The LD50 in the assay with L1210 [3] was found to be 140 mg/kg. Also, the ID50 with L1210 [4] was 2.1e-06 M l-1.
As for `CNP1(NC)=N[P@@](NC)(N2CC2)=N[P@](NC)(N2CC2)=N1`, the T/C in the assay on Mus musculus [13] stood at 289%; in the assay with Mus musculus [14] it was 200%; in the assay with Mus musculus [9] it was 222%. Further, in the assay on L5178Y, the LAD turned out to be 1e-06 M l-1. In the assay on L1210 [3], the LD50 was found to be 50 mg/kg. Moreover, the ID50 in the assay with L1210 [4] stood at 3.3e-06 M l-1.
For the compound `CNP1(NC)=NP(NC)(NC)=NP(N2CC2)(N2CC2)=N1`, the figures for the T/C in the assay on Mus musculus [15], with Mus musculus [16] and with Mus musculus [17] were 163%, 150% and 188%, respectively. This compound also returned an LAD in the assay with L5178Y of 8e-06 M l-1. Also, the LD50 in the assay on L1210 [3] stood at 600 mg/kg. In the assay on L1210 [4], this compound returned an ID50 of 2.78e-05 M l-1.
